EBNA-1 inh: EBNA-1 DNA-binding inhibitors, primary screen, biochemical, fluorescence polarization; inhibition, % at 14.8 µM; AID 1950, 2009; 300,000 compounds, 0.34% hits; in the data active = inhibition above about 28%
GPR7 antagonist: GPR7 receptor antagonists, primary screen, cell-based, fluorescence, single concentration; Neuropeptides B/W receptor type 1 (Homo sapiens), P48145; 290,000 compounds, 1.1% hits; GPR7-expressing cells, fluorescence antagonist assay; inhibition, % at 4.4 µM; in the data active = inhibition above about 16%, passing the limit was not always enough;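 also: cells stimulated with the agonist NPW; 0% = agonist with vehicle and 100% = vehicle without agonist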
Target sequence (P48145 whole entry, looked up): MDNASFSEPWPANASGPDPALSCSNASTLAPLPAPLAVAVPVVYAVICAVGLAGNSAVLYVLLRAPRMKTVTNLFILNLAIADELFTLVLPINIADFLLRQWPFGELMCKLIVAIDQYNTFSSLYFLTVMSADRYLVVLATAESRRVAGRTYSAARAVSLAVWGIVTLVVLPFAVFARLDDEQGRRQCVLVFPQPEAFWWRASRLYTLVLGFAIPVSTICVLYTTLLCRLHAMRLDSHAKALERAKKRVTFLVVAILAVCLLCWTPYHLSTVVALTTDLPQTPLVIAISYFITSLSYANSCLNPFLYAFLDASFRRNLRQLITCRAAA
FID counter: compounds displacing fluorescent DNA intercalator, primary screen, artefact control for HCV NS3 helicase inhibitor project, biochemical, FID fluorescence | DNA fluorescent intercalator displacement | inhibition, % at 7.9 µM | 290,000 compounds, 0.17% hits; in the data active = inhibition above about 37%;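 also: 0% = vehicle and 100% = reference compound; higher means more ethidium bromide displaced from hairpin DNA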
ZTA DNA inh: blocks Epstein-Barr virus ZTA, an EBNA-1 counter-screen | 320,000 compounds, 0.15% hits | ZTA-DNA binding, fluorescence polarization | inhibition, % at 11 µM | P03206; in the data active = inhibition above about 33%
Target sequence (P03206 whole entry, looked up): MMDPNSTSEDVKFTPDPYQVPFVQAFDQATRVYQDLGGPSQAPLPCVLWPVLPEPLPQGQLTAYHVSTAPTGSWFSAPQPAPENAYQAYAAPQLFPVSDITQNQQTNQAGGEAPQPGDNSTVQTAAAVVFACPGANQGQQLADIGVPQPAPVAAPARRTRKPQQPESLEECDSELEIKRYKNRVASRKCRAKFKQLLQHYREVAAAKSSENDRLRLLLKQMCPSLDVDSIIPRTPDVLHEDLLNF
NS3 helicase inh: inhibitors of HCV NS3 helicase, primary screen, biochemical, Cy5 molecular beacon fluorescence. 290,000 compounds, 0.56% hits. NS3 helicase DNA unwinding. inhibition, % at 10.9 µM;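 active = inhibition above the mean of all tested compounds plus 3 SD, set per campaign, cut at about 35% in these data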;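 also: 0% = DMSO wells and 100% = thioflavine S control wells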
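Assay system: hepatitis C virus NS3 helicase domain fragment enzyme. Also added: annealed dual-labelled DNA beacon duplex, ATP-started. Timing: 1 h reaction at 25 °C, ATP-initiated. Technique: Cy5 fluorescence at 0 and 60 min, beacon hairpin quenching. Evaluation: % inhibition of unwinding. Replication: one well per compound.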
GPR7 antag cf: GPR7 receptor antagonists, confirmation, cell-based, fluorescence, single concentration; shares compounds with GPR7 antagonist; GPR7-expressing cells, calcium fluorescence antagonist mode; inhibition, % at 4.4 µM; 2,400 compounds, 52% hits; in the data active = inhibition above about 24%;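 also: stimulated with the GPR7 agonist NPW; 0% = agonist plus vehicle and 100% = vehicle alone without agonist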
MCHR1 antagonist: MCHR1 antagonists in cells, counter-screen for GPR7 antagonist project, cell-based, fluorescence, human; shares compounds with GPR7 antagonist; MCHR1-expressing cells, fluorescence antagonist assay; inhibition, % at 4.4 µM; 2,400 compounds, 62% hits; AID 2148, 2009; in the data active = inhibition above about 22%;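 also: 0% = vehicle with agonist and 100% = vehicle without agonist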
Active calls of the source: *; · = no result shown. The list is not random: actives were taken first. Their share in the collection is about 2%.

SMILES | EBNA-1 inh | GPR7 antagonist | FID counter | ZTA DNA inh | NS3 helicase inh | GPR7 antag cf | MCHR1 antagonist
O=C(Nc1ccc(N2CCOCC2)cc1)Nc1ccc2nc(-c3ccco3)c(-c3ccco3)nc2c1 | -8.7 | -16.6 | -9.3 | -1.8 | -4.8 | · | ·
CCCCn1c(=N)n(CC(O)COc2ccc(C)cc2)c2ccccc21 (stereo unspecified) | -7.6 | 35.6* | 41.4* | -1.1 | -91.5 | 27.9* | 38.9*
CCOc1ccc(N2CSC3=C(C#N)C(c4ccco4)CC(=O)N3C2)cc1 (stereo unspecified) | 0.6 | -6.8 | -21.2 | 8.8 | 14.2 | · | ·
Nc1nonc1-c1nc2ccccc2n1CC(=O)Nc1ccccc1 | 8.0 | 5.1 | -1.1 | 9.2 | 9.3 | · | ·
Cc1ccccc1CNC(=O)c1ccc(CSCc2ccccc2)cc1 | 4.7 | 31.7* | -15.1 | 3.4 | -8.2 | 24.9* | 48.4*
CCCC(CCC)C(=O)Nc1ccc2c(c1)N(C(=O)CCN1CCN(C)CC1)c1ccccc1CC2 | -3.2 | 27.6* | 31.9 | 2.9 | -39.7 | 28.3* | 17.9
CCOC(=O)COc1c(Cl)cc(C2NC(=S)NC(c3ccccc3)=C2C(C)=O)cc1OC (stereo unspecified) | 7.9 | 24.3* | -26.6 | 2.1 | -1.9 | 28.3* | 1.1
COc1ccc2[nH]c3c(=O)n(CCCC(=O)NC4CCC(C)CC4)c(=S)[nH]c3c2c1 (stereo unspecified) | -15.9 | -1.7 | -15.4 | -5.7 | 8.7 | · | ·
O=C(COc1ccc(Br)cc1CNC1CCCCC1)NCCc1ccccc1 | -1.1 | 21.0* | 22.3 | -9.0 | -33.8 | 48.0* | 30.8*
COCc1ccc(CN2CCC(C(=O)Nc3cccc(-c4cccc(Cl)c4)c3)CC2)o1 | -5.6 | 27.4* | 32.9 | 3.3 | -87.2 | 40.6* | 81.9*
O=C(O)c1ccc2c(c1)C(=O)/C(=C/c1ccccc1)C2=O | -2.4 | 0.2 | -6.7 | 10.5 | 5.1 | · | ·
COc1cc(OC)cc(-c2c(-c3ccsc3)c3cc(Br)ccc3n2C)c1 | · | · | · | 3.7 | · | · | ·
CCN1C(=O)C(=O)N(CC(=O)Nc2ccccc2OC(F)F)C1=O | · | · | · | -1.0 | · | · | ·
NC(=O)CN1CCOCCOCCN(CC(N)=O)CCOCCOCC1 | 0.9 | 61.3* | -7.0 | -5.1 | 4.0 | -17.1 | -7.8
CCCCn1c(N)c(N(CCOC)C(=O)COC(=O)COc2ccc(CC)cc2)c(=O)[nH]c1=O | -0.6 | · | · | 9.3 | · | · | ·
CCOC(=O)Cn1cc(C(=O)OC)c2ccccc21 | -11.4 | -1.5 | -2.6 | -7.2 | -0.1 | · | ·
Cc1cc(C)nc(/N=C(\N)Nc2ccc(SC(F)F)cc2)n1 | -4.9 | 64.4* | -1.6 | -18.6 | 9.2 | 68.3* | 78.5*
COc1ccc(C(=O)N(C)CCCC2CCCC2)cc1OC1CCN(C(C)=O)CC1 | 7.0 | -3.8 | -54.8 | 4.8 | -1.9 | · | ·
COCCNC(=O)Cn1cc(C(=S)N2CCCCC2)c2ccccc21 | -5.0 | 24.5* | -21.2 | -14.4 | -2.3 | -5.9 | 3.0
CN(C)CCOC1c2ccccc2CCc2ccc3ccccc3c21 (stereo unspecified) | 3.7 | · | · | -3.0 | · | · | ·
O=C(Nc1sc2c(c1C(=O)O)CCC2)C(=O)N1CCOCC1 | 4.3 | 4.2 | -13.4 | -5.1 | 16.8 | · | ·
COc1ncnc(-c2ccccc2)c1-c1ccccc1 | -1.1 | · | · | 17.9 | · | · | ·
CN(c1ccccc1)P(=O)(N(C)c1ccccc1)N(C)c1ccccc1 | -1.0 | 27.6* | -22.3 | -17.2 | -11.9 | 34.1* | 37.1*
c1ccc(-c2ccc(OCCCNC3CCCC3)cc2)cc1 | 6.8 | 21.3* | 41.0* | 7.4 | -28.0 | 22.8 | 20.7
COc1ccccc1OC(C)C(=O)N1CCC(Cc2ccccc2)CC1 (stereo unspecified) | 7.6 | 4.5 | -49.0 | -5.2 | 6.6 | · | ·
SMILES | EBNA-1 inh | GPR7 antagonist | FID counter | ZTA DNA inh | NS3 helicase inh | GPR7 antag cf | MCHR1 antagonist
Cc1cc(=O)oc2ccc(OCC(=O)N(Cc3ccc(F)cc3)Cc3ccco3)cc12 | 9.7 | 34.1* | -20.3 | 16.0 | 9.7 | 37.9* | 68.4*
CC1=C(C)CC(C(=O)NCCc2ccc(F)cc2)C(C(=O)O)C1 (stereo unspecified) | -12.7 | -9.9 | -9.9 | 9.2 | 3.3 | · | ·
Cc1ccccc1C(=O)Nc1c2c(nn1C(C)(C)C)CS(=O)(=O)C2 | 3.3 | 22.1* | -7.5 | 0.1 | 4.9 | 9.1 | 2.8
COCCNC(=O)CCc1c(C)nc2c(c(C)nn2-c2ccc(C)cc2)c1C | -7.2 | 0.4 | -34.5 | -1.3 | -4.1 | · | ·
CCn1c(SCC(=O)Nc2ccc(C(C)=O)cc2)nc2ccccc21 | 4.8 | 30.0* | -4.8 | 19.6 | -9.1 | 4.2 | 19.6
CCOc1ccc(NC2=C(Cl)C(=O)N(Cc3ccccc3)C2=O)cc1 | -0.8 | 73.8* | -2.1 | -6.8 | -15.2 | 99.3* | 64.2*
CN(C)c1ccc(NC(=O)CCn2c(=S)oc3ccccc32)cc1 | -2.9 | 6.8 | 1.8 | -16.0 | -14.6 | · | ·
Clc1ccc(C[n+]2cc(-c3ccccc3)n3c2CCC3)cc1Cl | -16.4 | 4.9 | 21.0 | -4.3 | -36.2 | · | ·
O=C(OCc1ccccc1)C1=NNC2C(=O)N(c3ccccc3)C(=O)C12 (stereo unspecified) | -9.3 | 22.8* | -9.4 | -11.3 | 7.5 | -2.1 | -5.8
CN(Cc1cccs1)C(=O)CCCc1c[nH]c2ccccc12 | 2.2 | 32.9* | -26.9 | 1.5 | 24.4 | 32.9* | 44.5*
O=C(OCC(=O)N1CCN(S(=O)(=O)c2ccc(Cl)cc2)CC1)C1CC1 | · | · | · | -18.9 | · | · | ·
COc1ccc(C2(C)NC(=O)N(CC3CCCCC3)C2=O)cc1 (stereo unspecified) | 1.6 | 4.6 | -28.1 | -8.5 | -9.8 | · | ·
CCSc1nsc(NC(=O)Nc2cccc(OC)c2)n1 | -4.3 | 28.3* | -0.9 | -6.6 | 1.2 | 36.9* | 61.5*
Cc1csc(NC(=O)CSc2nnc(Cc3cccn3C)n2CCc2ccccc2)n1 | 6.2 | 27.5* | -56.7 | -2.4 | 23.9 | 15.5 | 16.1
Cc1ccc2c(c1)N(C(=O)CCC(=O)N1CCN(c3ccccn3)CC1)CC(C)O2 (stereo unspecified) | 10.4 | 30.8* | -42.4 | 5.6 | 23.9 | 6.2 | 4.8
CCN1CCc2c(sc(NC(=O)Nc3ccc(Cl)c(Cl)c3)c2C(N)=O)C1 | 6.4 | 57.6* | 8.4 | 6.1 | -77.0 | 60.2* | 81.0*
O=C(Cn1ncc2c3ccccc3n(Cc3ccccc3F)c2c1=O)NCC1CCCO1 (stereo unspecified) | -4.4 | -4.9 | -54.2 | -22.8 | 2.6 | · | ·
Nc1c(Cl)cc(-c2cn(CCC(=O)O)c(-c3ccncc3)n2)cc1Cl | 8.2 | · | · | 6.0 | · | · | ·
